High-throughput results (PubChem BioAssay)
The list is not random: actives were taken first. Their share in the collection is about 2%.
DENV2 CPE: inhibitors of DENV2 cytopathic effect, primary screen, cell-based, plate reader, single concentration. DENV2-infected cells, cytopathic effect rescue. CPE inhibition, % at 9.99 µM. 1.7% of 350,000 active; in the data active = CPE inhibition above about 20%, passing the limit was not always enough; inconclusive = no clear call, values can overlap the other calls; tested in BHK-21 cells;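 also: 0% = median of neutral control wells and 100% = median of positive control wells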
CaV13 ICDI inh: Disruptors of the CACNA1D IQ motif to Ca2+-dependent inactivation inhibitor domain association, primary screening, Förster resonance energy transfer in intact living …. HEK cells, CFP/YFP FRET ICDI-IQ, plate reader, 10 min; percent FRET-ratio fall versus neutral wells. inhibition, % at 12.3 µM. 0.098% of 340,000 active. AID 743397;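 active = mean replicate inhibition of at least 30% and at least 1% of replicates passing that level; inconclusive = only one of the two criteria is met; inactive = neither criterion is met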;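 also: 0% = median of the neutral control wells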
FN deposition inh: inhibitors of fibronectin matrix deposition, primary screen, AH1F cells, Alexa488-fibronectin fluorescence, plate reader | AH1F fibroblasts, overnight | inhibition, % at 12.6 µM | 0.086% of 350,000 active;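 active = mean inhibition across replicates of 30% or more, regardless of how many single replicates reach that level; inconclusive = mean under 30% yet at least half of replicates reach 30%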;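 also: positive control wells lacked labelled fibronectin entirely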
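Assay system: AH1F fibroblasts / Quantity: 10000 cells per well / Medium: DMEM plus 2% serum, read in PBS / Reagent: labelled fibronectin 24 nM / Dosing: single dose, pinned / Times: 1 h cell attachment, overnight exposure to compound and label / Signal: fluorescence, ex 485 nm, em 525 nm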
Casp6 inh: human caspase-6 inhibitors, primary screen, biochemical, VEID-R110 fluorescence, single point, set 2; P55212; purified caspase-6, Z-VEID-R110 cleavage fluorescence; inhibition, % at 12.5 µM; 0.53% of 350,000 active; AID 686996, 2013;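 active = mean inhibition across replicates at least about 35%, with every replicate also reaching that limit, limit read from the data; inconclusive = only one of the two criteria met; inactive = neither criterion met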;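 also: 0% = median of neutral control wells and 100% = no fluorescence left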
Target sequence (P55212 24-179 limits assumed): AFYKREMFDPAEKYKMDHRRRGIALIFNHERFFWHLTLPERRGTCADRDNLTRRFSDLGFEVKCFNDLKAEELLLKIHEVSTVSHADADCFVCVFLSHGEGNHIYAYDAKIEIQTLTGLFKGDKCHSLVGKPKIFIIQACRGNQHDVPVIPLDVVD
Target sequence (P55212 194-293 limits assumed): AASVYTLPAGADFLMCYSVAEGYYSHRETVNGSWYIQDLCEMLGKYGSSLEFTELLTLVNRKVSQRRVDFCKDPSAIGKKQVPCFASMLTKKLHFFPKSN
XiGFP reactiv: activators of inactive X chromosome reactivation, primary screen, imaging, XiGFP fibroblasts, GFP high-content imaging, set 2; XiGFP mouse fibroblasts, % GFP-positive cells imaging, 3 d; cells co-treated with 5-aza-dC sensitizer; scaled so ellipticine positive control = 100%; activation, % at 7.58 µM; 0.055% of 360,000 active;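 active = mean normalized replicate activation at least 10% and every replicate at or above 10%; inconclusive = only one of the two criteria met; inactive = mean below 10% and not all replicates reach 10%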;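 also: 0% = median of on-plate neutral control wells and 100% = ellipticine 6 µM median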
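Material: XiGFP fibroblasts, SV40-immortalized; Buffer or medium: DMEM containing 5-aza-dC; Compound dosing: single point; Times: 3 days compound exposure.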
Active calls of the source: *; ? = inconclusive; · = no result given.

SMILES | DENV2 CPE | CaV13 ICDI inh | FN deposition inh | Casp6 inh | XiGFP reactiv
Cc1ccc(S(=O)(=O)Nc2ccc3c(c2)CC(=O)N([C@H](C)CO)C[C@@H](C)[C@H](CN(C)Cc2ccc4c(c2)OCO4)O3)cc1 | -11 | · | · | 0 | -1
COCCCNC(=O)C[C@H]1C[C@H](C(=O)N(C(C)C)C(C)C)[C@@]2(C)c3[nH]c4cc(CCC(=O)N(C)C)ccc4c3CCN2C1=O | 37* | -3 | -4 | -1 | 0
O=C(N/N=C/c1ccc(O)cc1O)C(=O)N/N=C/c1ccc(O)cc1O | -10 | -6 | 2 | 39* | 1
CCN1CCc2c(sc(NC(=O)Cc3ccccc3)c2C(N)=O)C1 | ? | -1 | 12 | -2 | 0
C[C@H](CO)N1C[C@H](C)[C@@H](CN(C)C(=O)CCC(F)(F)F)OCCCC[C@H](C)Oc2ccc(NC(=O)Nc3ccccc3)cc2C1=O | 2 | · | -13 | -1 | 0
COc1ccc([C@H]2C[C@H](n3cc(C4CC4)nn3)[C@@H](O)CN2C(=O)C2CCCCC2)cc1 | -8 | -9 | 18 | 2 | 0
COc1ccc(CN(C)C[C@H]2OCCCC[C@@H](C)Oc3ccc(NC(=O)NC(C)C)cc3C(=O)N([C@H](C)CO)C[C@H]2C)cc1 | 86* | · | · | 0 | 0
CN1C(=O)c2cc(NC(=O)c3ccc(C(F)(F)F)cc3)ccc2OC[C@H]2O[C@H](CC(=O)NCc3ccc4c(c3)OCO4)CC[C@@H]21 | · | · | 28 | · | 0
COc1ccc(S(=O)(=O)Nc2ccc3c(c2)C(=O)N([C@H](C)CO)C[C@H](C)[C@@H](CN(C)C(=O)Cc2ccccc2)OCCCC[C@@H](C)O3)cc1 | 10 | · | · | -2 | 0
Cc1cccc(C)c1-n1nnnc1C1(C)CCC(=O)N1Cc1cccnc1 (stereo not drawn) | 38* | -10 | -2 | -1 | 0
COCC(=O)Nc1ccc2c(c1)OC[C@H](C)N(Cc1cncnc1)C[C@@H](C)[C@H](OC)CN(C)C2=O | · | · | 5 | · | 0
O=C(c1cccnc1)N1C[C@H]2[C@@H](c3ccccc31)[C@H](CO)N2C(=O)Nc1ccc(F)cc1 | 67* | · | · | -2 | 0
Cc1ccccc1OCC(=O)Nc1ccc(N2CCOCC2)cc1N1CCOCC1 | 3 | -3 | 11 | -3 | 0
O=C(C[C@H]1CC[C@@H]2[C@H](COC[C@H](O)CN2Cc2cccc(C(F)(F)F)c2)O1)NCc1ccc(F)cc1 | -11 | · | -4 | 0 | 0
Cc1cccc(OCCCN2CCC(C(O)(c3ccccc3)c3ccccc3)CC2)c1 | 34* | -8 | -4 | 4 | 0
O=C(CCS(=O)(=O)c1ccc(Cl)cc1)NCCN1C(=O)S/C(=C\c2ccccc2F)C1=O | -7 | -3 | 2 | 0 | 0
O=C(C[C@H]1CC[C@@H]2[C@H](COC[C@H](O)CN2C(=O)c2ccccc2)O1)N1CCc2ccccc2C1 | 28* | · | -4 | 1 | 0
COc1ccc(C#Cc2ccc([C@@H]3[C@@H](CO)N4CCCCN(S(=O)(=O)c5cn(C)cn5)C[C@H]34)cc2)cc1 | 43* | · | · | 0 | 0
COc1ccc(S(=O)(=O)Nc2ccc3c(c2)C(=O)N([C@@H](C)CO)C[C@H](C)[C@@H](CN(C)Cc2ccc(C(=O)O)cc2)OCCCC[C@H](C)O3)cc1 | 54* | · | · | -2 | 0
CCCN(CCC)C(=O)c1ccc2c(c1)S(=O)(=O)c1ccccc1C2=O | -1 | -9 | 7 | 2 | 0
CCNC(=O)C[C@@H]1CC[C@@H](NS(=O)(=O)c2ccc(F)cc2)[C@H](CO)O1 | 14 | · | 5 | 2 | 0
CC(C)(C)c1csc(N/N=C/c2ccc(O)cc2)n1 | 17 | 64* | -10 | -1 | 0
COc1ccc(S(=O)(=O)N(C)C[C@H]2Oc3ccc(NC(=O)Nc4cccc5ccccc45)cc3CC(=O)N([C@H](C)CO)C[C@H]2C)cc1 | 8 | · | 20 | -1 | 0
CCC(=O)Nc1ccc2c(c1)OC[C@@H](C)N(C(=O)Cc1ccccn1)C[C@H](C)[C@H](OC)CN(C)C2=O | · | · | -2 | · | 0
O=C(c1ccccc1F)N1CCC2CC1c1cc(N3CCCCC3)ccc12 (stereo not drawn) | 42* | -2 | 5 | 1 | 0
SMILES | DENV2 CPE | CaV13 ICDI inh | FN deposition inh | Casp6 inh | XiGFP reactiv
CCCC(=O)N1CC2(CN(C)C2)c2c(n(C)c3cc(OC)ccc23)[C@H]1CO | -6 | · | · | -2 | 0
O=C(C[C@H]1C=C[C@H](NC(=O)C2CCOCC2)[C@H](CO)O1)Nc1ccccc1 | -3 | · | · | 3 | 0
C[C@@H]1CCCCO[C@@H](CN(C)Cc2ccc3c(c2)OCO3)[C@H](C)CN([C@H](C)CO)C(=O)c2cc(NC(=O)NC3CCCCC3)ccc2O1 | ? | · | · | -1 | 1
O=C(c1ccccc1)c1ccccc1N1C(=O)C=CC1=O | ? | -2 | 58* | -1 | 0
Cn1c(=O)c(NCCO)c2c3c(cccc31)C(=O)c1ccccc1-2 | · | · | · | -26 | ·
Cc1ccc(C(=O)Cn2c3[n+](c4ccccc42)CC(O)CS3)cc1 (stereo not drawn) | 0 | 4 | -2 | 2 | 0
C[C@H](CO)N1C[C@H](C)[C@H](CN(C)Cc2ccc3c(c2)OCO3)OCCCC[C@H](C)Oc2ccc(NC(=O)NC3CCCCC3)cc2C1=O | 26* | · | · | -2 | 0
N#C[C@@H]1[C@H](c2ccc(-c3cncnc3)cc2)[C@H](CO)N1C(=O)CN1CCOCC1 | 1 | · | -17 | 1 | 0
O=C1c2ccccc2NC(c2ccc(-c3ccccc3F)o2)N1O (stereo not drawn) | 25* | -5 | 15 | 4 | 0
O=C(CC1CC1)N1CC2(C1)[C@H](c1ccccc1)[C@@H](CO)N2C(=O)c1cccnc1 | -5 | · | · | 0 | 0
C/C=C/c1ccc([C@H]2[C@@H](CO)N(CC3CCCC3)[C@@H]2CNC(=O)NC(C)C)cc1 | -8 | · | · | -3 | 0
Cc1nc(NC(=O)C(Cl)Cl)sc1C(=O)N(C)C | · | -4 | 5 | · | 12*
Cc1cccc(C)c1NC(=O)C(C1CC1)n1c(=O)c(-c2ccco2)nc2ccccc21 (stereo not drawn) | -13 | -10 | -11 | 36* | 0
O=C(c1ccc(F)cc1)N1CC(=O)N2[C@@H](CO)[C@@H](c3ccc(C#CC4CCCC4)cc3)[C@@H]2C1 | 44* | · | 10 | -1 | 0
Cc1ccc(CN2C(=O)CCC2(C)c2nnnn2-c2c(C)cccc2C)cc1 (stereo not drawn) | -4 | -5 | -27 | 3 | 0
CC(=O)c1ccc(OC(C)C(=O)NC2CCCCC2C)cc1 (stereo not drawn) | 67* | -15 | 2 | -115 | 0
Cc1ccc(C(O)c2ncc(-c3ccccc3C)[nH]2)cc1F (stereo not drawn) | 7 | -6 | 1 | 0 | 0
C[C@@H](NC(=O)[C@H]1N[C@H]2c3ccc(-c4cncnc4)c(=O)n3C[C@H]2[C@@H]1CO)c1ccccc1 | 12 | · | · | 0 | 0
C[C@@H]1CCCCO[C@@H](CN(C)CC2CCCCC2)[C@H](C)CN([C@@H](C)CO)C(=O)c2cc(NS(=O)(=O)c3ccc(Cl)cc3)ccc2O1 | -24 | · | · | · | 0
